The text below walks through data of ChEMBL document CHEMBL1131092, “Prodrugs of anthracyclines for use in antibody-directed enzyme prodrug therapy” (J Med Chem, 1998).

In general, IC50 refers to the midpoint of a concentration-inhibition curve. Low values mean higher potency, high ones lower potency.

Bounds are passed on as bounds.

In series [1] the test system is L1210. The series can be described thus: Inhibitory activity was measured against murine L1210 leukemia cells. Type of series: functional, cell-based. The settings on record: Mus musculus. The essentials:
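Exponentially growing L1210 cells in RPMI were exposed to a range of concentrations for 72 h (37 °C, 5% CO2), with quadruplicate wells and medium-only controls. MTT (2.5 mg/mL in PBS) was added at 65 h, and formazan was dissolved in DMSO after 7 more h. IC50 is 50% growth inhibition versus untreated control; replicate CV <15%.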

Series [2] in a line: Half life period at 200 ug/mL concentration of prodrug in the presence of 0.1 ug/mL Beta-glucuronidase (Escherichia coli) in phosphate buffer. The settings on record: in vitro.
Series [3] relates to Escherichia coli. The experiment in a line: Half life period at 200 ug/mL concentration of prodrug in the presence of 1 ug/mL Beta-glucuronidase (Escherichia coli) in phosphate buffer. The settings on record: in vitro.

Regarding `COc1cccc2c1C(=O)c1c(O)c3c(c(O)c1C2=O)C[C@@](O)(C(=O)CO)C[C@@H]3O[C@H]1C[C@@H](NC(=O)OCc2cc([N+](=O)[O-])ccc2O[C@@H]2O[C@@H](C(=O)O)[C@@H](O)[C@H](O)[C@@H]2O)[C@H](O)[C@H](C)O1`, in series [1], it took 16.6 µM to reach half-maximal inhibition (IC50). In addition, the T1/2 in series [2] was 216 min.
The corresponding values for `COc1cccc2c1C(=O)c1c(O)c3c(c(O)c1C2=O)C[C@@](O)(C(=O)CO)C[C@@H]3O[C@H]1C[C@@H](NC(=O)OCc2cc(F)ccc2O[C@@H]2O[C@@H](C(=O)O)[C@@H](O)[C@H](O)[C@@H]2O)[C@H](O)[C@H](C)O1` are 31 µM and 30 min.
The like results for `COc1cccc2c1C(=O)c1c(O)c3c(c(O)c1C2=O)C[C@@](O)(C(=O)CO)C[C@@H]3O[C@H]1C[C@@H](NC(=O)OCc2ccc(O[C@@H]3O[C@@H](C(=O)O)[C@@H](O)[C@H](O)[C@@H]3O)c([N+](=O)[O-])c2)[C@H](O)[C@H](C)O1` were, in that order, 2.21 µM and 37 min.
The like results for `COc1cccc2c1C(=O)c1c(O)c3c(c(O)c1C2=O)C[C@@](O)(C(=O)CO)C[C@@H]3O[C@H]1C[C@@H](NC(=O)OCc2ccc(O[C@@H]3O[C@@H](C(=O)O)[C@@H](O)[C@H](O)[C@@H]3O)c(Cl)c2)[C@H](O)[C@H](C)O1` were, in that order, 17 µM and 55 min.
Regarding `COc1cccc2c1C(=O)c1c(O)c3c(c(O)c1C2=O)C[C@@](O)(C(=O)CO)C[C@@H]3O[C@H]1C[C@@H](NC(=O)OCc2cc(Cl)ccc2O[C@@H]2O[C@@H](C(=O)O)[C@@H](O)[C@H](O)[C@@H]2O)[C@H](O)[C@H](C)O1`, in series [1], the 50% inhibitory concentration (IC50) was 16.6 µM. In addition, the values for the T1/2 in series [3] and in series [2] were 30 min and > 240 min, respectively.
With `COc1cccc2c1C(=O)c1c(O)c3c(c(O)c1C2=O)C[C@@](O)(C(C)=O)C[C@@H]3O[C@H]1C[C@@H](NC(=O)OCc2ccc(O[C@@H]3O[C@@H](C(=O)O)[C@@H](O)[C@H](O)[C@@H]3O)cc2)[C@H](O)[C@H](C)O1`, the IC50 in series [1] was > 10 µM.
Consider `COC(=O)[C@@H]1O[C@@H](Oc2ccccc2COC(=O)N[C@@H]2C[C@H](O[C@H]3C[C@](O)(C(C)=O)Cc4c(O)c5c(c(O)c43)C(=O)c3c(OC)cccc3C5=O)O[C@@H](C)[C@H]2O)[C@@H](OC(C)=O)[C@@H](OC(C)=O)[C@@H]1OC(C)=O`, for which the IC50 in series [1] was determined as 5.5 µM.
Compound `COc1cccc2c1C(=O)c1c(O)c3c(c(O)c1C2=O)C[C@@](O)(C(=O)CO)C[C@@H]3O[C@H]1C[C@@H](NC(=O)OCc2ccc(O[C@@H]3O[C@@H](C(=O)O)[C@@H](O)[C@H](O)[C@@H]3O)c(F)c2)[C@H](O)[C@H](C)O1` had an IC50 in series [1] of 8.8 µM. Besides, the T1/2 in series [2] came to 26 min.
Turning to `COc1cccc2c1C(=O)c1c(O)c3c(c(O)c1C2=O)C[C@@](O)(C(C)=O)C[C@@H]3O[C@H]1C[C@H](N)[C@H](O)[C@H](C)O1` [DAUNORUBICIN], the midpoint of inhibition in series [1], the IC50, lay at 0.03 µM.
